From PMC9054070 (RSC Advances, 2020)
Where “and” joins values, the source holds several entries; their conditions need not be identical. Equal entries are not always repeated. Where two headings read alike, the source gives them in different places.

Columns and labels:
MCF-7 cell line = assay: Cytotoxic screening using MTT assay, MCF-7; type: cell-based
Outline: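 MTT cytotoxicity read-out on MCF-7 cells; IC50 from a sigmoidal log-concentration curve; 5-fluorouracil run alongside as reference drug.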

HepG2 cell line = assay: Cytotoxic screening using MTT assay, HepG2; type: cell-based; details: Homo sapiens, HepG2, 48 h, read-out: IC50 (μM) HepG2
normal cell line GMSC = assay: Cytotoxic screening using MTT assay, normal cell line GMSC; type: cell-based; details: read-out: IC50 (μM) GMSC
[1] = test system: Ehrlich Ascites Carcinoma (EAC); assay: In vivo anti-tumor activity in EAC-bearing mice; details: for percentage MST ratio (T/C%) / percentage increase in life span (ILS%): compared to EAC control; for percentage cell growth inhibition (CGI%) / tumor volume / total tumor cell count / packed cell volume (PCV%): day 18; for tumor volume: EAC control 19.5 mL; for total tumor cell count: EAC control 19.9; for packed cell volume (PCV%): EAC control 36.72%
[2] = Homo sapiens, MCF7, 48 h, read-out: IC50 (μM) MCF-7, MTT assay, 48 h treatment
[3] = read-out: IC50 (μM) MCF-7, MTT assay, 48 h treatment

## O=c1[nH]ncc2c1[nH]c1ccccc12 [Compound 2, 3,5-Dihydro-4H-pyridazino[4,5-b]indol-4-one]
MCF-7 cell line; [2]
  IC50: 9.43 µM
HepG2 cell line
  IC50: 22.8 µM

## N#CCCn1ncc2c3ccccc3n(CCC#N)c2c1=O [Compound 3, 3,3′-(4-oxo-3H-pyridazino[4,5-b]indole-3,5(4H)-diyl)dipropanenitrile]
HepG2 cell line
  IC50: > 50 µM

## C=CCn1c2ccccc2c2cn[nH]c(=O)c21 [Compound 5, 5-Allyl-3,5-dihydro-4H-pyridazino[4,5-b]indol-4-one]
MCF-7 cell line; [2]
  IC50: > 50 µM
Normal cell line GMSC; 48 h
  IC50: > 50 µM
HepG2 cell line
  IC50: > 50 µM

## O=c1[nH]cc(F)c(=O)[nH]1 [Compound 5-FU, reference compound]
MCF-7 cell line; [3]
  IC50: 6.98 µM
Normal cell line GMSC; MTT assay, 48 h treatment, normal cell line
  IC50: > 50 µM
[1]; EAC-bearing mice
  percentage MST ratio (T/C%): 166%
  percentage increase in life span (ILS%): 66%
[1]; ascetic peritoneal fluid
  percentage cell growth inhibition (CGI%): 38.67%
  tumor volume: 12.6 mL
  total tumor cell count: 12.2 × 10^7 cells per mL
  packed cell volume (PCV%): 23.78%

## O=c1[nH]ncc2c3ccccc3n(Cc3ccccc3)c12 [Compound 6, 5-Benzyl-3,5-dihydro-4H-pyridazino[4,5-b]indol-4-one]
MCF-7 cell line; [2]
  IC50: 29.5 µM
Normal cell line GMSC; 48 h
  IC50: > 50 µM

## C=CCn1ncc2c3ccccc3n(CC=C)c2c1=O [Compound 8, 3,5-Diallyl-3,5-dihydro-4H-pyridazino[4,5-b]indol-4-one]
MCF-7 cell line; [2]
  IC50: 17 µM

## O=c1c2c(cnn1Cc1ccccc1)c1ccccc1n2Cc1ccccc1 [Compound 9, 3,5-Dibenzyl-3,5-dihydro-4H-pyridazino[4,5-b]indol-4-one]
MCF-7 cell line; [2]
  IC50: > 50 µM

## CCOC(=O)Cn1c2ccccc2c2cn[nH]c(=O)c21 [Compound 10, Ethyl 2-(4-oxo-3,4-dihydro-5H-pyridazino[4,5-b]indol-5-yl)acetate]
MCF-7 cell line; [2]
  IC50: 12.4 µM
Normal cell line GMSC; 48 h
  IC50: > 50 µM
HepG2 cell line
  IC50: 36.7 µM

## CCOC(=O)Cn1ncc2c3ccccc3n(CC(=O)OCC)c2c1=O [Compound 11, Diethyl 2,2′-(4-oxo-3H-pyridazino[4,5-b]indole-3,5(4H)-diyl)diacetate]
MCF-7 cell line; [2]
  IC50: 9.07 µM
Normal cell line GMSC; 48 h
  IC50: > 50 µM
HepG2 cell line
  IC50: 18.8 µM

## NNC(=O)Cn1c2ccccc2c2cn[nH]c(=O)c21 [Compound 12, 2-(4-Oxo-3,4-dihydro-5H-pyridazino[4,5-b]indol-5-yl)acetohydrazide]
MCF-7 cell line; [2]
  IC50: 4.24 µM
MCF-7 cell line; [3]
  IC50: 4.25 µM
Normal cell line GMSC; 48 h
  IC50: > 50 µM
HepG2 cell line
  IC50: 12.8 µM
[1]; EAC-bearing mice
  percentage MST ratio (T/C%): 172%
  percentage increase in life span (ILS%): 72%
[1]; EAC-bearing mice, untreated EAC control 43.65%
  percentage increase in body weight (IBW%): 19.27% and 15.56%
[1]; ascetic peritoneal fluid
  percentage cell growth inhibition (CGI%): 50.74%
  tumor volume: 11.9 mL
  total tumor cell count: 9.8 × 10^7 cells per mL
  packed cell volume (PCV%): 19.32%
[1]; ascetic peritoneal fluid, day 18, trypan blue exclusion, EAC control 91.9%
  percentage of viable cells: 59.6%
